Reference: article PMC9670014 (SLAS discovery : advancing life sciences R & D, 2022)

Molecular target: T1, NR2F6 (Mus musculus, UniProt P43136)
T1 sequence (P43136 1-390): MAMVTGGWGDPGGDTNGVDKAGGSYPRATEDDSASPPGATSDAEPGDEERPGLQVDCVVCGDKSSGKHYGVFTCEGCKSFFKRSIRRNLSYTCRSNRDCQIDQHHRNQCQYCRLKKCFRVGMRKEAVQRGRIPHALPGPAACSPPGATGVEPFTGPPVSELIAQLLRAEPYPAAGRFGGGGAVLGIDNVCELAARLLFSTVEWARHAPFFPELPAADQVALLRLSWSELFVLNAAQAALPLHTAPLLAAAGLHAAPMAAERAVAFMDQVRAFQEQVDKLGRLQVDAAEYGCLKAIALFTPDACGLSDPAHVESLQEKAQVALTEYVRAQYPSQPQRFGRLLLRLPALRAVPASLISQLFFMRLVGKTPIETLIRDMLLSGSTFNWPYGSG
Experiment: NR2F6/Il17a luciferase assay in transiently transfected HEK293 cells
Format: cell-based
Details: Maxcyte transfected HEK293 cells, 384-well format, Troglitazone 62.5uM
Method in brief: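 HEK293 cells grown in DMEM with 10% heat-inactivated FBS and 1% penicillin-streptomycin, harvested at 70% confluency, and resuspended in electroporation buffer at 1×10^8 cells/mL. Il17a::luc plus NR2F6 or empty vector was electroporated with DNA amount titrated, then recovered 5 h at 37 °C. Luciferase was read with positive control versus untreated samples.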

NR2F6's repressive transcriptional response (Il17a luciferase signal): further enhanced
Compound: Cc1c(C)c2c(c(C)c1O)CCC(C)(COc1ccc(CC3SC(=O)NC3=O)cc1)O2 (stereo not shown) [Troglitazone]
